Reference: ChEMBL document CHEMBL4350999, “Enhanced tumor retention of NTSR1-targeted agents by employing a hydrophilic cysteine cathepsin inhibitor” (Eur J Med Chem, 2019)
Calls of active or inactive are those of the source. The rule behind the calls is not given here.

Legend:
[1] = molecular target: T1, Cathepsin B (Homo sapiens, UniProt P07858); assay: Binding affinity to cathepsin B in human HT-29 cells assessed as intracellular adduct formation at 0.74 MBq incubated for 4 hrs using 177Lu labelled compound by SDS-PAGE analysis; format: cell-based; parameters: dose or concentration left out as unconfirmed
Summary of the method: (§1)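 HT-29 cells (1 × 10^6/well) incubated 4 h at 37 °C with 177Lu conjugate (20 μCi, 0.74 MBq) in 1 mL medium, with or without E-64 (10 μM) or NTSR1 peptide N1 (20 μM). Cells washed and refed; at set times cells pooled, RIPA-lysed with protease inhibitor. Lysates heated 85 °C 2 min, run on 16% tris-glycine SDS-PAGE, and phosphor autoradiography taken after 72 h exposure.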

[2] = molecular target: T1, Cathepsin B; assay: Binding affinity to human liver cathepsin B assessed as protein-conjugate adduct formation incubated for 30 mins using 177Lu labelled compound by SDS-PAGE analysis
Summary of the method: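 Purified human liver CatB or CatL (3 nM) in 50 mM sodium acetate/1 mM EDTA pH 5.0 incubated 30 min with 177Lu conjugate (500,000 cpm) in Tris/MgCl2/DTT buffer pH 5.5, alone or with E-64 (10 μM) or N1 (20 μM). Mixtures heated 85 °C 2 min, run on 16% tris-glycine gel at 110 V for 90 min, and read by phosphor autoradiography.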

[3] = Drug uptake in human HT-29 cells measured after 240 mins using 177Lu labelled compound by gamma counter method relative to control; format: ADME, cell-based; details: ht-29, 4 h
Summary of the method: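 HT-29 cells (~1 × 10^6 in 1 mL medium) were incubated with 177Lu-conjugate (100,000 cpm) at 37 °C and sampled at 15–240 min. After medium washes, surface-bound activity was stripped with pH 2.8 glycine-HCl/NaCl buffer, and the internalized fraction was taken from the 1% SDS lysate. Fractions were gamma-counted as % of total added activity; mean ± SD, n = 3.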

[4] = molecular target: Neurotensin receptor type 1 (Homo sapiens, UniProt P30989); assay: Displacement of [177Lu] DOTA-beta-ala-[N-alpha-Me8, Dmt11, Tle12] NT6-13 from neurotensin receptor in human HT-29 cells incubated for 45 mins by gamma counter analysis; format: cell-based
Summary of the method: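 HT-29 cells (~1 × 10^6) in McCoy's 5A with HEPES and 2 mg/mL BSA, pH 7.4. Incubated 45 min at 37 °C with 177Lu-N1 (100,000 cpm) plus conjugate at 5 nM–1 μM. Cells washed, bound activity gamma-counted, IC50 obtained by nonlinear regression; biological triplicate.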

[5] = molecular target: Procathepsin L (Homo sapiens, UniProt P07711); assay: Binding affinity to cathepsin L in human HT-29 cells assessed as intracellular adduct formation at 0.74 MBq incubated for 4 hrs using 177Lu labelled compound by SDS-PAGE analysis; format: cell-based; parameters: dose or concentration left out as unconfirmed; summary of the method: as §1
[6] = Drug retention in kidney of mouse xenografted with human HT-29 cells assessed as tissue-conjugate adduct formation at 29.6 MBq measured after 72 hrs using 177Lu labelled compound by SDS-PAGE analysis; format: ADME, tissue-based; details: in vivo
Summary of the method: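 HT-29 xenograft mice given 800 μCi (29.6 MBq) 177Lu conjugate i.v. and killed at 72 h. Tumor, liver and kidney homogenized in RIPA with protease inhibitor and supernatants run on SDS-PAGE autoradiography. Other supernatant aliquots filtered through 10 kDa MWCO devices to give the % macromolecule-associated radioactivity; n = 3.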

[7] = Stability of 177Lu labelled compound in human serum assessed as parent compound remaining at 37 degC after 1 hr RP-HPLC analysis; format: ADME, cell-free; details: read-out: Stability
Summary of the method: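 Radioconjugate (1.5 mCi, 55.5 MBq) was incubated in 300 μL human serum at 37 °C. At 1, 3 and 24 h, acetonitrile was added and samples were spun at 12,000×g for 5 min. Supernatant was dried under nitrogen, reconstituted in water and analyzed by radio-HPLC.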

[8] = molecular target: T1, Cathepsin B; assay: Inhibition of human liver cathepsin B assessed as second order rate constant using Z-Arg-Arg-AMC as substrate measured every 5 mins for 1 hr by fluorescence assay
Summary of the method: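 Human liver cathepsin B, 2 nM final, in 0.1 M phosphate pH 5.8 (1 mM EDTA, 2.7 mM DTT, 0.03% Brij35). Enzyme mixed with conjugate (1–500 nM final), then Z-Arg-Arg-AMC added (800 μM final); 37 °C. […] Biological triplicate.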

[9] = Ratio of drug uptake in SCID mouse xenograted with human HT-29 cells assessed as tumour retention to drug uptake in blood of SCID mouse xenografted with human HT-29 cells measured after 4 hrs using 177Lu labelled compound; format: ADME, tissue-based, Tumor/Blood
Summary of the method: (§2)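 Female SCID mice (5 weeks old) received s.c. flank HT-29 cells (5 × 10^6 in Matrigel). At ~80 mm3, two weeks later, mice were randomized and given 10 μCi (0.37 MBq) of purified 177Lu conjugate i.v. by tail vein. Mice were killed at 4, 24 or 72 h. Tissues were weighed and gamma counted as %ID/g, mean ± SD, n = 5. Tumor-to-tissue ratios were calculated.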

[10] = Ratio of drug uptake in SCID mouse xenograted with human HT-29 cells assessed as tumour retention to drug uptake in lung of SCID mouse xenografted with human HT-29 cells measured after 4 hrs using 177Lu labelled compound; format: ADME, tissue-based, Tumor/Lung; summary of the method: as §2
[11] = Ratio of drug uptake in SCID mouse xenograted with human HT-29 cells assessed as tumour retention to drug uptake in large intestine of SCID mouse xenografted with human HT-29 cells measured after 24 hrs using 177Lu labelled compound; format: ADME, tissue-based, Tumor/Large intestine; summary of the method: as §2
[12] = Ratio of drug uptake in SCID mouse xenograted with human HT-29 cells assessed as tumour retention to drug uptake in spleen of SCID mouse xenografted with human HT-29 cells measured after 72 hrs using 177Lu labelled compound; format: ADME, tissue-based, Tumor/Spleen; summary of the method: as §2
[13] = Ratio of drug uptake in SCID mouse xenograted with human HT-29 cells assessed as tumour retention to drug uptake in liver of SCID mouse xenografted with human HT-29 cells measured after 72 hrs using 177Lu labelled compound; format: ADME, tissue-based, Tumor/Liver; summary of the method: as §2
[14] = Ratio of drug uptake in SCID mouse xenograted with human HT-29 cells assessed as tumour retention to drug uptake in pancreas of SCID mouse xenografted with human HT-29 cells measured after 4 hrs using 177Lu labelled compound; format: ADME, tissue-based, Tumor/Pancreas; summary of the method: as §2
[15] = Ratio of drug uptake in SCID mouse xenograted with human HT-29 cells assessed as tumour retention to drug uptake in spleen of SCID mouse xenografted with human HT-29 cells measured after 24 hrs using 177Lu labelled compound; format: ADME, tissue-based, Tumor/Spleen; summary of the method: as §2
[16] = Ratio of drug uptake in SCID mouse xenograted with human HT-29 cells assessed as tumour retention to drug uptake in kidney of SCID mouse xenografted with human HT-29 cells measured after 4 hrs using 177Lu labelled compound; format: ADME, tissue-based, Tumor/Kidney; summary of the method: as §2
[17] = Ratio of drug uptake in SCID mouse xenograted with human HT-29 cells assessed as tumour retention to drug uptake in muscle of SCID mouse xenografted with human HT-29 cells measured after 72 hrs using 177Lu labelled compound; format: ADME, tissue-based, Tumor/Muscle; summary of the method: as §2
[18] = Ratio of drug uptake in SCID mouse xenograted with human HT-29 cells assessed as tumour retention to drug uptake in blood of SCID mouse xenografted with human HT-29 cells measured after 24 hrs using 177Lu labelled compound; format: ADME, tissue-based, Tumor/Blood; summary of the method: as §2
[19] = Ratio of drug uptake in SCID mouse xenograted with human HT-29 cells assessed as tumour retention to drug uptake in muscle of SCID mouse xenografted with human HT-29 cells measured after 4 hrs using 177Lu labelled compound; format: ADME, tissue-based, Tumor/Muscle; summary of the method: as §2

Chain of Neurotensin receptor type 1 (P30989 whole entry): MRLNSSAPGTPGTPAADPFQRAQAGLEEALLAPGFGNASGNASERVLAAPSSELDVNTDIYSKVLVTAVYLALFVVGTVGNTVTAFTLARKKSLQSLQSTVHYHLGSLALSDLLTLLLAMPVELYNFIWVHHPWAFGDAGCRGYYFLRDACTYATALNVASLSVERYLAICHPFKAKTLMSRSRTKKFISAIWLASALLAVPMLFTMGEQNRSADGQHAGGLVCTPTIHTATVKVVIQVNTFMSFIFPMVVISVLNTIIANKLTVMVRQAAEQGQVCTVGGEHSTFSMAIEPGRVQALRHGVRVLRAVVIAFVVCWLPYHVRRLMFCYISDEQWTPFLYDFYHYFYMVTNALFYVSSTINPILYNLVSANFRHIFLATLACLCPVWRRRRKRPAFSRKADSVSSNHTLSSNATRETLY
Chain of Procathepsin L (P07711 114-333 limits assumed): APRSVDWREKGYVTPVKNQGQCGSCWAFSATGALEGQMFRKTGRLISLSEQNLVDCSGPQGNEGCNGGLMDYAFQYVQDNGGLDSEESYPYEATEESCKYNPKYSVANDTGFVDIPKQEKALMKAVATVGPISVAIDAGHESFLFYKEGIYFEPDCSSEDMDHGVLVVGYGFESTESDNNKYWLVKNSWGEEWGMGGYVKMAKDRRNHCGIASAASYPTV

Compound | Activity [1] | Activity [2] | Drug uptake [3] [%] | IC50 [4] [nM] | Activity [5] | Drug uptake [6] | remaining at 1 h [7] [%] | inhibition [8] | Kp at 4 h [9] | Ratio [10] | Ratio [11] | Ratio [12] | Ratio [13] | Ratio [14] | Ratio [15] | Ratio [16] | Ratio [17] | Kp at 24 h [18] | Ratio [19] | K [8] [M⁻¹ s⁻¹]
Cc1cc(O)cc(C)c1C[C@H](NC(=O)[C@@H]1CCCN1C(=O)[C@H](CCCNC(=N)N)NC(=O)[C@H](CCCNC(=N)N)N(C)C(=O)[C@@H]1CCCN1C(=O)[C@H](CCCCN)NC(=O)[C@@H](CO)NC(=O)[C@@H](CO)NC(=O)[C@@H](CO)NC(=O)[C@H](Cc1cn(CCNC(=O)[C@H](CCCNC(=N)N)NC(=O)[C@H](CC(C)C)NC(=O)CCC(=O)O)nn1)NC(=O)CN1CCN(CC(=O)O)CCN(CC(=O)O)CCN(CC(=O)O)CC1)C(=O)N[C@H](C(=O)N[C@@H](CC(C)C)C(=O)O)C(C)(C)C | inactive | inactive | 6 | 63 | inactive | Not Active | 84.7 | inactive | – | – | – | – | – | – | – | – | – | – | – | –
Cc1cc(C)c(C(=O)OCC(=O)[C@H](CCCCNC(=O)CNC(=O)[C@@H](CO)NC(=O)[C@@H](CO)NC(=O)[C@@H](CO)NC(=O)Cn2cc(C[C@H](NC(=O)CN3CCN(CC(=O)O)CCN(CC(=O)O)CCN(CC(=O)O)CC3)C(=O)N[C@H](CO)C(=O)N[C@H](CO)C(=O)N[C@H](CO)C(=O)N[C@@H](CCCCN)C(=O)N3CCC[C@H]3C(=O)N(C)[C@@H](CCCNC(=N)N)C(=O)N[C@@H](CCCNC(=N)N)C(=O)N3CCC[C@H]3C(=O)N[C@@H](Cc3c(C)cc(O)cc3C)C(=O)N[C@H](C(=O)N[C@@H](CC(C)C)C(=O)O)C(C)(C)C)nn2)NC(=O)[C@H](Cc2ccccc2)NC(=O)OCc2ccccc2)c(C)c1 | – | – | – | – | – | – | – | – | 6.5 | 1.9 | 5 | 0.28 | 0.6 | 9 | 0.7 | 0.13 | 16 | 69 | 15 | –
Cc1cc(O)cc(C)c1C[C@H](NC(=O)[C@@H]1CCCN1C(=O)[C@H](CCCNC(=N)N)NC(=O)[C@H](CCCNC(=N)N)N(C)C(=O)[C@@H]1CCCN1C(=O)[C@H](CCCCN)NC(=O)[C@@H](CO)NC(=O)[C@@H](CO)NC(=O)[C@@H](CO)NC(=O)[C@H](Cc1cn(CCNC(=O)[C@H](CCCNC(=N)N)NC(=O)[C@H](CC(C)C)NC(=O)C2OC2C(=O)O)nn1)NC(=O)CN1CCN(CC(=O)O)CCN(CC(=O)O)CCN(CC(=O)O)CC1)C(=O)N[C@H](C(=O)N[C@@H](CC(C)C)C(=O)O)C(C)(C)C (stereo partly drawn) | Active | Active | 6 | 60 | Active | Active | 93.6 | – | 337 | 12.3 | 6 | 2.4 | 5.9 | 38 | 4 | 0.1 | 153 | 422 | 94 | 67000
